# Results reported in ChEMBL document CHEMBL1828620, “Synthesis of novel 6-phenyl-2,4-disubstituted pyrimidine-5-carbonitriles as potential antimicrobial agents” (2011).
# Columns and labels:
# Type in all cases: functional
# Candida albicans = assay: Antifungal activity against Candida albicans IFO 0583 at 200 ug/disc after 48 hrs by agar disc diffusion method; conditions: IFO 0583, 48 h, read-out: DIZ
# In short: (§1)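 Agar disc diffusion: sterile 8 mm filter-paper discs moistened with compound solution in DMSO, placed on agar plates each pre-inoculated with one organism; plates held at 37 °C; growth inhibition zone diameter measured after 24 h (bacteria) or 48 h (C. albicans).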
# Staphylococcus aureus [1] = assay: Antimicrobial activity against Staphylococcus aureus IFO 3060 at 200 ug/disc after 24 hrs by agar disc diffusion method; conditions: IFO 3060, 24 h, read-out: DIZ; in short: as §1
# Bacillus subtilis [2] = assay: Antimicrobial activity against Bacillus subtilis IFO 3007 at 200 ug/disc after 24 hrs by agar disc diffusion method; conditions: IFO 3007, 24 h, read-out: DIZ; in short: as §1
# Micrococcus luteus [3] = assay: Antimicrobial activity against Micrococcus luteus IFO 3232 at 200 ug/disc after 24 hrs by agar disc diffusion method; conditions: IFO 3232, 24 h, read-out: DIZ; in short: as §1
# Escherichia coli [4] = assay: Antimicrobial activity against Escherichia coli IFO 3301 at 200 ug/disc after 24 hrs by agar disc diffusion method; conditions: IFO 3301, 24 h, read-out: DIZ; in short: as §1
# Pseudomonas aeruginosa [5] = assay: Antimicrobial activity against Pseudomonas aeruginosa IFO 3448 at 200 ug/disc after 24 hrs by agar disc diffusion method; conditions: IFO 3448, 24 h, read-out: DIZ; in short: as §1
# Staphylococcus aureus [6] = assay: Antimicrobial activity against Staphylococcus aureus IFO 3060 after 24 hrs by two fold serial dilution method
# Bacillus subtilis [7] = assay: Antimicrobial activity against Bacillus subtilis IFO 3007 after 24 hrs by two fold serial dilution method
# Micrococcus luteus [8] = assay: Antimicrobial activity against Micrococcus luteus IFO 3232 after 24 hrs by two fold serial dilution method
# Escherichia coli [9] = assay: Antimicrobial activity against Escherichia coli IFO 3301 after 24 hrs by two fold serial dilution method
# Pseudomonas aeruginosa [10] = assay: Antimicrobial activity against Pseudomonas aeruginosa IFO 3448 after 24 hrs by two fold serial dilution method
# Staphylococcus aureus [11] = assay: Antimicrobial activity against Staphylococcus aureus IFO 3060 at 100 ug/disc after 24 hrs by agar disc diffusion method; in short: as §1
# Bacillus subtilis [12] = assay: Antimicrobial activity against Bacillus subtilis IFO 3007 at 100 ug/disc after 24 hrs by agar disc diffusion method; in short: as §1
# Micrococcus luteus [13] = assay: Antimicrobial activity against Micrococcus luteus IFO 3232 at 100 ug/disc after 24 hrs by agar disc diffusion method; in short: as §1
# Escherichia coli [14] = assay: Antimicrobial activity against Escherichia coli IFO 3301 at 100 ug/disc after 24 hrs by agar disc diffusion method; in short: as §1
# Pseudomonas aeruginosa [15] = assay: Antimicrobial activity against Pseudomonas aeruginosa IFO 3448 at 100 ug/disc after 24 hrs by agar disc diffusion method; in short: as §1
Molecule,zone of inhibition at 200 µg/disc (Candida albicans) [mm],zone of inhibition at 200 µg/disc (Staphylococcus aureus [1]) [mm],zone of inhibition at 200 µg/disc (Bacillus subtilis [2]) [mm],zone of inhibition at 200 µg/disc (Micrococcus luteus [3]) [mm],zone of inhibition at 200 µg/disc (Escherichia coli [4]) [mm],zone of inhibition at 200 µg/disc (Pseudomonas aeruginosa [5]) [mm],"MIC (Staphylococcus aureus [6]; IFO 3060, 24 h) [mg/L]","MIC (Bacillus subtilis [7]; IFO 3007, 24 h) [mg/L]",further results
Cc1cccc(Sc2nc(SCc3ccc(Cl)cc3)nc(-c3ccccc3)c2C#N)c1,< 10,< 10,< 10,< 10,< 10,< 10,–,–,–
CCSCCSc1nc(-c2ccccc2)c(C#N)c(=O)[nH]1,12,12,16,12,16,14,–,–,–
N#Cc1c(Nc2ccc(C(F)(F)F)cc2)nc(SCc2ccc(Cl)cc2)nc1-c1ccccc1,< 10,15,17,13,< 10,< 10,–,–,–
N#Cc1c(O)nc(SCc2ccc(Cl)cc2)nc1-c1ccccc1,< 10,20,19,19,14,12,8,8,"MIC (Micrococcus luteus [8]; IFO 3232, 24 h): 8 mg/L"
N#Cc1c(-c2ccccc2)nc(SCc2ccccc2)[nH]c1=O,< 10,16,17,16,< 10,< 10,–,–,–
N#Cc1c(Nc2ccc(F)cc2)nc(SCc2ccc(Cl)cc2)nc1-c1ccccc1,< 10,16,18,19,< 10,< 10,2,1,"MIC (Micrococcus luteus [8]; IFO 3232, 24 h): 4 mg/L"
CSCCSc1nc(-c2ccccc2)c(C#N)c(=O)[nH]1,14,16,18,15,21,18,–,8,–
N#Cc1c(-c2ccccc2)nc(SCOCc2ccccc2)[nH]c1=O,< 10,14,16,13,< 10,< 10,–,–,–
Cc1ccccc1Sc1nc(SCc2ccc(Cl)cc2)nc(-c2ccccc2)c1C#N,< 10,< 10,< 10,< 10,< 10,< 10,–,–,–
CCOCCSc1nc(-c2ccccc2)c(C#N)c(=O)[nH]1,< 10,21,24,17,14,11,4,4,–
N#Cc1c(Cl)nc(SCc2ccc(Cl)cc2)nc1-c1ccccc1,12,24,26,18,16,14,–,–,–
N#Cc1c(-c2ccccc2)nc(SCc2ccc(F)cc2)[nH]c1=O,< 10,22,26,21,18,14,4,2,"MIC (Micrococcus luteus [8]; IFO 3232, 24 h): 4 mg/L; MIC (Escherichia coli [9]; IFO 3301, 24 h): 8 mg/L"
N#Cc1c(-c2ccccc2)nc(SCc2ccc([N+](=O)[O-])o2)[nH]c1=O,11,33,28,24,22,21,0.5,1,"MIC (Micrococcus luteus [8]; IFO 3232, 24 h): 1 mg/L; MIC (Escherichia coli [9]; IFO 3301, 24 h): 2 mg/L; MIC (Pseudomonas aeruginosa [10]; IFO 3448, 24 h): 4 mg/L"
COCCSc1nc(-c2ccccc2)c(C#N)c(=O)[nH]1,< 10,18,22,17,12,10,8,2,–
N#Cc1c(Sc2ccccc2)nc(SCc2ccc(Cl)cc2)nc1-c1ccccc1,< 10,12,14,12,< 10,< 10,–,–,–
CC1(C)S[C@@H]2[C@H](NC(=O)[C@H](N)c3ccccc3)C(=O)N2[C@H]1C(=O)O.O.O.O [AMPICILLIN TRIHYDRATE],–,–,–,–,–,–,2,0.5,"zone of inhibition at 100 µg/disc (Staphylococcus aureus [11]; IFO 3060, 24 h, read-out: DIZ): 23 mm; zone of inhibition at 100 µg/disc (Bacillus subtilis [12]; IFO 3007, 24 h, read-out: DIZ): 21 mm; zone of inhibition at 100 µg/disc (Micrococcus luteus [13]; IFO 3232, 24 h, read-out: DIZ): 19 mm; zone of inhibition at 100 µg/disc (Escherichia coli [14]; IFO 3301, 24 h, read-out: DIZ): 17 mm; zone of inhibition at 100 µg/disc (Pseudomonas aeruginosa [15]; IFO 3448, 24 h, read-out: DIZ): 17 mm; MIC (Micrococcus luteus [8]; IFO 3232, 24 h): 2 mg/L; MIC (Pseudomonas aeruginosa [10]; IFO 3448, 24 h): 2 mg/L"
N#Cc1c(Nc2cccc(C(F)(F)F)c2)nc(SCc2ccc(Cl)cc2)nc1-c1ccccc1,< 10,14,14,11,< 10,< 10,–,–,–
GENTAMICIN SULFATE,–,–,–,–,–,–,–,–,inhibition zone (IZ) (Staphylococcus aureus [11]): 26 mm; inhibition zone (IZ) (Bacillus subtilis [12]): 25 mm; inhibition zone (IZ) (Micrococcus luteus [13]): 18 mm; inhibition zone (IZ) (Escherichia coli [14]): 20 mm; inhibition zone (IZ) (Pseudomonas aeruginosa [15]): 19 mm; MIC (Staphylococcus aureus [6]): 2 mg/L; MIC (Bacillus subtilis [7]): 2 mg/L; MIC (Micrococcus luteus [8]): 2 mg/L; MIC (Escherichia coli [9]): 0.5 mg/L; MIC (Pseudomonas aeruginosa [10]): 1 mg/L
N#Cc1c(Nc2ccccc2C(F)(F)F)nc(SCc2ccc(Cl)cc2)nc1-c1ccccc1,< 10,12,12,10,< 10,< 10,–,–,–
Cc1ccc(Sc2nc(SCc3ccc(Cl)cc3)nc(-c3ccccc3)c2C#N)cc1,< 10,14,13,11,< 10,< 10,–,–,–
N#Cc1c(-c2ccccc2)nc(SCc2ccc([N+](=O)[O-])cc2)[nH]c1=O,< 10,14,17,13,12,< 10,–,–,–
